Laboratory results reported in ChEMBL document CHEMBL1926549, “First chemical feature-based pharmacophore modeling of potent retinoidal retinoic acid metabolism blocking agents (RAMBAs): identification of novel RAMBA scaffolds” (Eur J Med Chem, 2012).

Test system: not listed separately
Assay: Inhibition of CYP26 in hamster liver microsomes assessed as [11,12-[3H]ATRA metabolism treated 3 mins before [11,12,3H]ATRA addition measured after 30 mins by HPLC analysis
Set-up: species or system Cricetinae, Microsome
Conditions: not given

Row | IC50 [nM] | Structure (SMILES)
1 | 2 | COC(=O)/C=C(C)/C=C/C=C(C)/C=C/C1=C(C)C(n2cncn2)CCC1(C)C (racemic)
2 | 2.33 | CC1=C(/C=C/C(C)=C/C=C/C(C)=C/C(=O)O)C(C)(C)CCC1n1ccnc1 (racemic)
3 | 0.009 | COC(=O)/C=C(C)/C=C/C=C(C)/C=C/C1=C(C)C(n2ccnc2)CCC1(C)C (racemic)
4 | 5.84 | CC1=C(/C=C/C(C)=C/C=C/C(C)=C/C(=O)O)C(C)(C)CCC1n1cncn1 (racemic)
5 | 0.05 | CC1=C(/C=C/C(C)=C/C=C/C(C)=C/C(=O)n2ccnc2)C(C)(C)CCC1n1cncn1 (racemic)

Test system: Cricetinae
Assay: Inhibition of CYP26 in hamster liver microsomes assessed as [11,12-[3H]ATRA metabolism at 100 nM treated 3 mins before [11,12,3H]ATRA addition measured after 30 mins by HPLC analysis
Conditions: Microsome
How it was run: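 Hamster liver microsomes (500 μg/mL stock) were used in 0.1 M phosphate buffer, pH 7.4, with NADPH (20 mM stock), MgCl2 and BSA. Inhibitor at 100 nM in DMSO was preincubated for 3 min at 37 °C. [11,12-3H]-ATRA was then added at 20 μM and incubated 30 min under oxygen at 37 °C. The reaction was stopped with formic acid, extracted with ethyl acetate/methanol/BHA, and radiolabelled polar metabolites were quantified by HPLC.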

Row | Structure (SMILES) | inhibition [%]
6 | CCCCCCC(CCCCCCCCCCC(=O)OC(C)(C)C)OC(C)=O (stereo not given) | 36.2
7 | COc1cc(/C=N/CCCC/N=C/c2cc(OC)c(OC)c(OC)c2)cc(OC)c1OC | 27.3
8 | Nc1nc(Cl)cc(NCCCCCCCCCCNc2cc(Cl)nc(N)n2)n1 | 32.7
9 | O=C(Oc1ccc(CC/C=C/CCc2ccc(OC(=O)c3ccccc3)cc2)cc1)c1ccccc1 | 30.4
10 | C/C(=N\CCCCCC/N=C(\C)c1cc(O)ccc1O)c1cc(O)ccc1O | 22.2
11 | CCOC(=O)CCCCCCCCCCCCCCCCC(=O)OCC | 29.5
12 | COC(=O)CCCCCc1ccc(Cc2ccc(CCCCCC(=O)OC)cc2)cc1 | 31.4
13 | C/C(=N\Cc1cccc(C/N=C(\C)c2ccccc2O)c1)c1ccccc1O | 38.6
14 | O=C(Nc1ccc(OCCCCCOc2ccccc2)cc1)C(F)(F)F | 34.8
15 | CCOC(=O)c1cnn(-c2ccc(Cc3ccc(-n4ncc(C(=O)OCC)c4C)cc3)cc2)c1C | 49.8
16 | CNC(=S)N/N=C(\C)CCCCCCCCCCCC/C(C)=N/NC(=S)NC | 21.2
17 | CCOc1cc(/C=N/N2CCN(/N=C/c3ccc(O)c(OCC)c3)CC2)ccc1O | 34.3
18 | Nc1nc(Cl)cc(NCCCCCCCCNc2cc(Cl)nc(N)n2)n1 | 18.1
19 | CC(SCCCCCCCCCCSC(C)C(=O)O)C(=O)O (stereo not given) | 20.5

Second part, the compound after the results:

Row | inhibition [%] | Structure (SMILES)
20 | 42.8 | Cc1nc(N)nc(O)c1CCCNc1ccc(CCCCC(=O)CCl)cc1
21 | 54.7 | CCOC(=O)/C=C(\C)NCCSSCCN/C(C)=C/C(=O)OCC
22 | 33.8 | Cc1cc(CC(C)C2CCC(C)C(c3ccc(O)c(C)c3)C2)ccc1O (stereo not given)
23 | 17.9 | COC(=O)c1cc(OCC#CC#CCOc2ccc(O)c(C(=O)OC)c2)ccc1O
24 | 28.5 | COc1ccc(/C(C)=N/OC(=O)c2cc(OC)c(OC)c(OC)c2)cc1CSc1ccccn1
25 | 29.4 | Cc1nc(N)nc(O)c1CCCNc1ccc(CCCCC2(CCl)OCCO2)cc1
